Test results reported in ChEMBL document CHEMBL1255396, “Trailing or paradoxical growth of Candida albicans when exposed to caspofungin is not associated with microsatellite genotypes” (2010).
In brackets after ≈: the same amount, converted by molar mass.

Experiments:
Format in all cases: functional
Candida albicans [1] = test: Antimicrobial activity against Candida albicans isolate 6 after 48 hrs by broth microdilution assay; details: isolate 6, 48 h
Outline: (§1)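 Sensititre YeastOne caspofungin broth microdilution, which follows the CLSI method but uses alamarBlue readout in RPMI 1640 with 2% glucose. Done in duplicate and read after 48 h at 30°C. QC strains were C. krusei ATCC 6258 and C. parapsilosis ATCC 22019. Isolates were from different patients and wards in four Marseille hospitals.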

Candida albicans [2] = test: Antimicrobial activity against Candida albicans isolate 13 after 48 hrs by broth microdilution assay; details: isolate 13, 48 h; outline: as §1
Candida albicans [3] = test: Antimicrobial activity against Candida albicans isolate 16 after 48 hrs by broth microdilution assay; details: isolate 16, 48 h; outline: as §1
Candida albicans [4] = test: Antimicrobial activity against Candida albicans isolate 13 after 48 hrs by Etest method; details: isolate 13, 48 h
Outline: (§2)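 Caspofungin agar-diffusion Etest strips on clinical isolates from four Marseille teaching hospitals, each from a different patient. Run in duplicate and read after 48 h at 30°C. QC strains were C. krusei ATCC 6258 and C. parapsilosis ATCC 22019. Trailing, paradoxical growth and clear endpoints were scored from growth relative to the MIC.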

Candida albicans [5] = test: Antimicrobial activity against Candida albicans isolate 21 after 48 hrs by broth microdilution assay; details: isolate 21, 48 h; outline: as §1
Candida albicans [6] = test: Antimicrobial activity against Candida albicans isolate 23 after 48 hrs by Etest method; details: isolate 23, 48 h; outline: as §2
Candida albicans [7] = test: Antimicrobial activity against Candida albicans isolate 2 after 48 hrs by broth microdilution assay; details: isolate 2, 48 h; outline: as §1
Candida albicans [8] = test: Antimicrobial activity against Candida albicans isolate 15 after 48 hrs by broth microdilution assay; details: isolate 15, 48 h; outline: as §1
Candida albicans [9] = test: Antimicrobial activity against Candida albicans isolate 5 after 48 hrs by Etest method; details: isolate 5, 48 h; outline: as §2
Candida albicans [10] = test: Antimicrobial activity against Candida albicans isolate 25 after 48 hrs by broth microdilution assay; details: isolate 25, 48 h; outline: as §1
Candida albicans [11] = test: Antimicrobial activity against Candida albicans isolate 4 after 48 hrs by broth microdilution assay; details: isolate 4, 48 h; outline: as §1
Candida albicans [12] = test: Antimicrobial activity against Candida albicans isolate 1 after 48 hrs by Etest method; details: isolate 1, 48 h; outline: as §2
Candida albicans [13] = test: Antimicrobial activity against Candida albicans isolate 24 after 48 hrs by Etest method; details: isolate 24, 48 h; outline: as §2
Candida albicans [14] = test: Antimicrobial activity against Candida albicans isolate 27 after 48 hrs by Etest method; details: isolate 27, 48 h; outline: as §2
Candida albicans [15] = test: Antimicrobial activity against Candida albicans isolate 3 after 48 hrs by Etest method; details: isolate 3, 48 h; outline: as §2
Candida albicans [16] = test: Antimicrobial activity against Candida albicans isolate 16 after 48 hrs by Etest method; details: isolate 16, 48 h; outline: as §2
Candida albicans [17] = test: Antimicrobial activity against Candida albicans isolate 12 after 48 hrs by Etest method; details: isolate 12, 48 h; outline: as §2
Candida albicans [18] = test: Antimicrobial activity against Candida albicans isolate 6 after 48 hrs by Etest method; details: isolate 6, 48 h; outline: as §2
Candida albicans [19] = test: Antimicrobial activity against Candida albicans isolate 27 after 48 hrs by broth microdilution assay; details: isolate 27, 48 h; outline: as §1
Candida albicans [20] = test: Antimicrobial activity against Candida albicans isolate 17 after 48 hrs by Etest method; details: isolate 17, 48 h; outline: as §2
Candida albicans [21] = test: Antimicrobial activity against Candida albicans isolate 24 after 48 hrs by broth microdilution assay; details: isolate 24, 48 h; outline: as §1
Candida albicans [22] = test: Antimicrobial activity against Candida albicans isolate 12 after 48 hrs by broth microdilution assay; details: isolate 12, 48 h; outline: as §1
Candida albicans [23] = test: Antimicrobial activity against Candida albicans isolate 4 after 48 hrs by Etest method; details: isolate 4, 48 h; outline: as §2
Candida albicans [24] = test: Antimicrobial activity against Candida albicans isolate 23 after 48 hrs by broth microdilution assay; details: isolate 23, 48 h; outline: as §1
Candida albicans [25] = test: Antimicrobial activity against Candida albicans isolate 19 after 48 hrs by broth microdilution assay; details: isolate 19, 48 h; outline: as §1
Candida albicans [26] = test: Antimicrobial activity against Candida albicans isolate 14 after 48 hrs by Etest method; details: isolate 14, 48 h; outline: as §2
Candida albicans [27] = test: Antimicrobial activity against Candida albicans isolate 17 after 48 hrs by broth microdilution assay; details: isolate 17, 48 h; outline: as §1
Candida albicans [28] = test: Antimicrobial activity against Candida albicans isolate 7 after 48 hrs by broth microdilution assay; details: isolate 7, 48 h; outline: as §1
Candida albicans [29] = test: Antimicrobial activity against Candida albicans isolate 8 after 48 hrs by broth microdilution assay; details: isolate 8, 48 h; outline: as §1
Candida albicans [30] = test: Antimicrobial activity against Candida albicans isolate 18 after 48 hrs by Etest method; details: isolate 18, 48 h; outline: as §2
Candida albicans [31] = test: Antimicrobial activity against Candida albicans isolate 2 after 48 hrs by Etest method; details: isolate 2, 48 h; outline: as §2
Candida albicans [32] = test: Antimicrobial activity against Candida albicans isolate 20 after 48 hrs by broth microdilution assay; details: isolate 20, 48 h; outline: as §1
Candida albicans [33] = test: Antimicrobial activity against Candida albicans isolate 3 after 48 hrs by broth microdilution assay; details: isolate 3, 48 h; outline: as §1
Candida albicans [34] = test: Antimicrobial activity against Candida albicans isolate 8 after 48 hrs by Etest method; details: isolate 8, 48 h; outline: as §2
Candida albicans [35] = test: Antimicrobial activity against Candida albicans isolate 19 after 48 hrs by Etest method; details: isolate 19, 48 h; outline: as §2
Candida albicans [36] = test: Antimicrobial activity against Candida albicans isolate 20 after 48 hrs by Etest method; details: isolate 20, 48 h; outline: as §2
Candida albicans [37] = test: Antimicrobial activity against Candida albicans isolate 26 after 48 hrs by Etest method; details: isolate 26, 48 h; outline: as §2
Candida albicans [38] = test: Antimicrobial activity against Candida albicans isolate 11 after 48 hrs by Etest method; details: isolate 11, 48 h; outline: as §2
Candida albicans [39] = test: Antimicrobial activity against Candida albicans isolate 7 after 48 hrs by Etest method; details: isolate 7, 48 h; outline: as §2
Candida albicans [40] = test: Antimicrobial activity against Candida albicans isolate 9 after 48 hrs by Etest method; details: isolate 9, 48 h
Outline: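 Caspofungin Etest strip (agar diffusion) applied per manufacturer to a clinical isolate. Plates read after 48 h at 30°C. Testing done in duplicate. QC strains: C. krusei ATCC 6258 and C. parapsilosis ATCC 22019. Paradoxical growth and trailing were scored as separate endpoint phenotypes.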

Candida albicans [41] = test: Antimicrobial activity against Candida albicans isolate 18 after 48 hrs by broth microdilution assay; details: isolate 18, 48 h; outline: as §1
Candida albicans [42] = test: Antimicrobial activity against Candida albicans isolate 22 after 48 hrs by broth microdilution assay; details: isolate 22, 48 h; outline: as §1
Candida albicans [43] = test: Antimicrobial activity against Candida albicans isolate 25 after 48 hrs by Etest method; details: isolate 25, 48 h; outline: as §2
Candida albicans [44] = test: Antimicrobial activity against Candida albicans isolate 15 after 48 hrs by Etest method; details: isolate 15, 48 h; outline: as §2
Candida albicans [45] = test: Antimicrobial activity against Candida albicans isolate 9 after 48 hrs by broth microdilution assay; details: isolate 9, 48 h
Outline: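 Sensititre Yeast One broth microdilution used per manufacturer. It matches the CLSI method except for the alamarBlue read-out and RPMI 1640 with 2% glucose. Read after 48 h at 30°C. Testing done in duplicate. QC strains: C. krusei ATCC 6258 and C. parapsilosis ATCC 22019. Paradoxical growth and trailing were scored separately.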

Candida albicans [46] = test: Antimicrobial activity against Candida albicans isolate 11 after 48 hrs by broth microdilution assay; details: isolate 11, 48 h; outline: as §1
Candida albicans [47] = test: Antimicrobial activity against Candida albicans isolate 22 after 48 hrs by Etest method; details: isolate 22, 48 h; outline: as §2
Candida albicans [48] = test: Antimicrobial activity against Candida albicans isolate 14 after 48 hrs by broth microdilution assay; details: isolate 14, 48 h; outline: as §1
Candida albicans [49] = test: Antimicrobial activity against Candida albicans isolate 1 after 48 hrs by broth microdilution assay; details: isolate 1, 48 h; outline: as §1
Candida albicans [50] = test: Antimicrobial activity against Candida albicans isolate 21 after 48 hrs by Etest method; details: isolate 21, 48 h; outline: as §2
Candida albicans [51] = test: Antimicrobial activity against Candida albicans isolate 26 after 48 hrs by broth microdilution assay; details: isolate 26, 48 h; outline: as §1
Candida albicans [52] = test: Antimicrobial activity against Candida albicans isolate 5 after 48 hrs by broth microdilution assay; details: isolate 5, 48 h; outline: as §1

MIC (Candida albicans [1]): 0.125 µg/mL (≈ 0.114 µM)
MIC (Candida albicans [2]): 0.023 µg/mL (≈ 0.021 µM)
MIC (Candida albicans [3]): 0.032 µg/mL (≈ 0.0293 µM)
MIC (Candida albicans [4]): 0.023 µg/mL (≈ 0.021 µM)
MIC (Candida albicans [5]): 0.064 µg/mL (≈ 0.0585 µM)
MIC (Candida albicans [6]): 0.064 µg/mL (≈ 0.0585 µM)
MIC (Candida albicans [7]): 0.032 µg/mL (≈ 0.0293 µM)
MIC (Candida albicans [8]): 0.016 µg/mL (≈ 0.0146 µM)
MIC (Candida albicans [9]): 0.064 µg/mL (≈ 0.0585 µM)
MIC (Candida albicans [10]): 0.064 µg/mL (≈ 0.0585 µM)
MIC (Candida albicans [11]): 0.032 µg/mL (≈ 0.0293 µM)
MIC (Candida albicans [12]): 8 ng/mL (≈ 0.00732 µM)
MIC (Candida albicans [13]): 0.064 µg/mL (≈ 0.0585 µM)
MIC (Candida albicans [14]): 0.047 µg/mL (≈ 0.043 µM)
MIC (Candida albicans [15]): 0.032 µg/mL (≈ 0.0293 µM)
MIC (Candida albicans [16]): 0.032 µg/mL (≈ 0.0293 µM)
MIC (Candida albicans [17]): 0.064 µg/mL (≈ 0.0585 µM)
MIC (Candida albicans [18]): 0.125 µg/mL (≈ 0.114 µM)
MIC (Candida albicans [19]): 0.047 µg/mL (≈ 0.043 µM)
MIC (Candida albicans [20]): 0.125 µg/mL (≈ 0.114 µM)
MIC (Candida albicans [21]): 0.064 µg/mL (≈ 0.0585 µM)
MIC (Candida albicans [22]): 0.064 µg/mL (≈ 0.0585 µM)
MIC (Candida albicans [23]): 0.032 µg/mL (≈ 0.0293 µM)
MIC (Candida albicans [24]): 0.064 µg/mL (≈ 0.0585 µM)
MIC (Candida albicans [25]): 0.75 µg/mL (≈ 0.686 µM)
MIC (Candida albicans [26]): 0.032 µg/mL (≈ 0.0293 µM)
MIC (Candida albicans [27]): 0.125 µg/mL (≈ 0.114 µM)
MIC (Candida albicans [28]): 0.064 µg/mL (≈ 0.0585 µM)
MIC (Candida albicans [29]): 0.125 µg/mL (≈ 0.114 µM)
MIC (Candida albicans [30]): 0.094 µg/mL (≈ 0.086 µM)
MIC (Candida albicans [31]): 0.032 µg/mL (≈ 0.0293 µM)
MIC (Candida albicans [32]): 0.032 µg/mL (≈ 0.0293 µM)
MIC (Candida albicans [33]): 0.032 µg/mL (≈ 0.0293 µM)
MIC (Candida albicans [34]): 0.125 µg/mL (≈ 0.114 µM)
MIC (Candida albicans [35]): 0.75 µg/mL (≈ 0.686 µM)
MIC (Candida albicans [36]): 0.032 µg/mL (≈ 0.0293 µM)
MIC (Candida albicans [37]): 0.094 µg/mL (≈ 0.086 µM)
MIC (Candida albicans [38]): 0.094 µg/mL (≈ 0.086 µM)
MIC (Candida albicans [39]): 0.064 µg/mL (≈ 0.0585 µM)
MIC (Candida albicans [40]): 0.047 µg/mL (≈ 0.043 µM)
MIC (Candida albicans [41]): 0.094 µg/mL (≈ 0.086 µM)
MIC (Candida albicans [42]): 0.125 µg/mL (≈ 0.114 µM)
MIC (Candida albicans [43]): 0.064 µg/mL (≈ 0.0585 µM)
MIC (Candida albicans [44]): 0.016 µg/mL (≈ 0.0146 µM)
MIC (Candida albicans [45]): 0.047 µg/mL (≈ 0.043 µM)
MIC (Candida albicans [46]): 0.094 µg/mL (≈ 0.086 µM)
MIC (Candida albicans [47]): 0.125 µg/mL (≈ 0.114 µM)
MIC (Candida albicans [48]): 0.032 µg/mL (≈ 0.0293 µM)
MIC (Candida albicans [49]): 8 ng/mL (≈ 0.00732 µM)
MIC (Candida albicans [50]): 0.064 µg/mL (≈ 0.0585 µM)
MIC (Candida albicans [51]): 0.094 µg/mL (≈ 0.086 µM)
MIC (Candida albicans [52]): 0.064 µg/mL (≈ 0.0585 µM)
Compound: CC[C@H](C)C[C@H](C)CCCCCCCCC(=O)N[C@H]1C[C@@H](O)[C@@H](NCCN)NC(=O)[C@@H]2[C@@H](O)CCN2C(=O)[C@H]([C@H](O)CCN)NC(=O)[C@H]([C@H](O)[C@@H](O)c2ccc(O)cc2)NC(=O)[C@@H]2C[C@@H](O)CN2C(=O)[C@H]([C@@H](C)O)NC1=O [CASPOFUNGIN]
